Test results taken from ChEMBL document CHEMBL1140094, “Novel microtubule-interacting phenoxy pyridine and phenyl sulfanyl pyridine analogues for cancer therapy” (J Med Chem, 2008).
Activity calls are given as the source filed them. The calls are words filed in the database; no cut-off is given here.

Tests used:
PANC-1 [1] = experiment: Growth inhibition of human Panc1 cells at 10 uM after 96 hrs by MTT assay relative to control; format: functional; conditions: PANC-1, 96 h, values are per cent of control
Outline: (§1)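 MTT initial screen of Panc1 and HS766T human pancreatic cancer cells at 1 and 10 μM; growth expressed as percent of untreated control with SD.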

PANC-1 [2] = experiment: Growth inhibition of human Panc1 cells at 1 uM after 96 hrs by MTT assay relative to control; format: functional; conditions: PANC-1, 96 h, values are per cent of control; outline: as §1
[3] = Growth inhibition of human HS766T cells at 10 uM after 96 hrs by MTT assay relative to control; format: functional; conditions: Hs 766, 96 h, values are per cent of control; outline: as §1
[4] = Growth inhibition of human HS766T cells at 1 uM after 96 hrs by MTT assay relative to control; format: functional; conditions: Hs 766, 96 h, values are per cent of control; outline: as §1
[5] = Inhibition of tubulin polymerization relative to control; conditions: values are per cent of control
Outline: (§2)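 Turbidity-monitored tubulin assembly; extent of assembly at 20 min compared with no-compound control.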

[6] = Inhibition of tubulin polymerization assessed as effect on maximum propogation rate
[7] = Growth inhibition of human HS766T cells after 96 hrs by MTT assay relative to control; format: functional, cell-based; conditions: Hs 766, 96 h
SK-OV-3 = experiment: Cytotoxicity against paclitaxel-resistant human SKOV3 cells after 7 days by MTT assay; format: functional, cell-based
MCF7 [8] = experiment: Cell cycle arrest in human MCF7 cells assessed as accumulation at G2/M phase at 5 uM after 15 hrs by MPM2 antibody labeling; format: functional
Outline: (§3)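 MCF7 breast cancer cells treated 15 h at 5 μM; colcemid 0.1 μg/mL (about 0.25 μM) as positive control. Cells harvested and fixed, DNA labeled with propidium iodide, mitotic cells labeled with monoclonal MPM2 (phospho-epitopes at mitosis onset); flow cytometry. PI scans gated M1 G1, M3 S, M2 G2/M; mitotic fold increase versus untreated.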

PANC-1 [9] = experiment: Growth inhibition of human Panc1 cells after 96 hrs by MTT assay relative to control; format: functional, cell-based; conditions: PANC-1, 96 h
MCF7 [10] = experiment: Cell cycle arrest in human MCF7 cells assessed as accumulation at G2/M phase at 5 uM after 15 hrs by propidium iodide staining; format: functional; outline: as §3
[11] = Inhibition of tubulin polymerization at 4 to 5 uM relative to control; outline: as §2
MCF7 [12] = experiment: Induction of microtubule disassembly in human MCF7 cells assessed as prometaphase cell cycle arrest at 5 uM after 15 hrs by immunofluorescence staining; format: functional, cell-based
Outline: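 MCF7 cells exposed 15 h to 5 μM compound, colcemid 0.25 μM as positive control, untreated controls. Anti-α-tubulin primary with Alexa-568 secondary, DNA counterstained with DAPI; immunofluorescence microscopy scoring microtubule loss, mitotic stage (prometaphase arrest) and micronuclei in interphase cells.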

[13] = Inhibition of tubulin polymerization

Row | SMILES | viability, % of control at 10 µM (PANC-1 [1]) [%] | viability, % of control at 1 µM (PANC-1 [2]) [%] | viability, % of control at 10 µM [3] [%] | viability, % of control at 1 µM [4] [%] | other results
1 | CNC(=O)c1cccc(Sc2ccc(NC(=O)NC(=O)c3ccccc3[N+](=O)[O-])cc2)c1 | 38 | 60 | 23 | 63 | 
2 | C=CCNC(=O)c1cccc(Sc2ccc(NC(=O)NC(=O)c3ccccc3[N+](=O)[O-])cc2)c1 | 44 | 70 | 27 | 50 | 
3 | C=CCNC(=O)c1cccc(Sc2ccc(NC(=O)NC(=O)c3cc(OC)cc(OC)c3)cc2)c1 | 41 | 62 | 87 | 105 | 
4 | C=CCNC(=O)c1cccc(Oc2ccc(NC(=S)NC(=O)c3ccccc3)cc2)c1 | 68 | 97 | 73 | 88 | 
5 | C=CCNC(=O)c1cccc(Sc2ccc(NC(=O)NC(=O)c3ccccc3Cl)cc2)c1 | 46 | 69 | 36 | 109 | 
6 | O=C(NC(=O)c1ccccc1)Nc1ccc(Sc2cccc(C(=O)NCc3ccccc3)c2)cc1 | 53 | 67 | 73 | 79 | 
7 | CNC(=O)c1cccc(Sc2ccc(NC(=O)NC(=O)c3ccc(OC)c(OC)c3Cl)cc2)c1 | 33 | 35 | 21 | 30 | residual activity [5]: 40%; IC50 [6]: 1700 nM; IC50 [7]: 500 nM; Activity (SK-OV-3): Active; Activity (MCF7 [8]): 47.23%; IC50 (PANC-1 [9]): 700 nM; Activity (MCF7 [10]): 75.71%; inhibition [11]: 50%; Activity (MCF7 [12]): Active
8 | C=CCNC(=O)c1cccc(Oc2ccc(NC(=O)NC(=O)c3ccccc3Cl)cc2)c1 | 38 | 47 | 23 | 36 | IC50 [6]: 4000 nM; IC50 [7]: 150 nM; Activity (MCF7 [8]): 38.29%; IC50 (PANC-1 [9]): 800 nM; Activity (MCF7 [10]): 67.49%; Activity (MCF7 [12]): Active
9 | CCCCCCCCCCNC(=O)c1cccc(S(=O)(=O)c2ccc(NC(=O)NC(=O)c3cc(OC)cc(OC)c3)cc2)c1 | 43 | 48 | 56 | 71 | 
10 | CCCCCCCCCCNC(=O)c1cccc(Sc2ccc(NC(=O)NC(=O)c3cc(OC)cc(OC)c3)cc2)c1 | 58 | 74 | 66 | 77 | 
11 | CNC(=O)c1cccc(Sc2ccc(NC(=O)NC(=O)c3ccccc3)cc2)c1 | 41 | 65 | 26 | 77 | 
12 | C=CCNC(=O)c1cccc(Oc2ccc(NC(=O)NC(=O)c3ccccc3)cc2)c1 | 51 | 66 | 70 | 76 | 
13 | C=CCNC(=O)c1cccc(Oc2ccc(NC(=O)NC(=O)c3cc(OC)cc(OC)c3)cc2)c1 | 68 | 58 | 64 | 107 | 
14 | C=CCNC(=O)c1cccc(Oc2ccc(NC(=O)NC(=O)c3ccc(OC)c(OC)c3Cl)cc2)c1 | 53 | 61 | 50 | 67 | 
15 | COc1cc2c(c(OC)c1OC)-c1ccc(OC)c(=O)cc1[C@@H](NC(C)=O)CC2 [COLCHICINE] |  |  |  |  | IC50 [13]: 2200 nM
16 | O=C(NC(=O)c1ccccc1Cl)Nc1ccc(Sc2cccc(C(=O)NCc3ccccc3)c2)cc1 | 66 | 86 | 74 | 95 | 
17 | C=CCNC(=O)c1cccc(Sc2ccc(NC(=O)NC(=O)c3ccc(OC)c(OC)c3Cl)cc2)c1 | 44 | 88 | 23 | 101 | 
18 | CCCCCCCCCCNC(=O)c1cccc(Sc2ccc(NC(=O)NC(=O)c3ccc(OC)c(OC)c3Cl)cc2)c1 | 51 | 63 | 62 | 79 | 
19 | C=CCNC(=O)c1cccc(Oc2ccc(NC(=O)NC(=O)c3ccccc3[N+](=O)[O-])cc2)c1 | 55 | 76 | 30 | 55 | 
20 | COc1ccc(C(=O)NC(=O)Nc2ccc(Sc3cccc(C(=O)NCc4ccccc4)c3)cc2)c(Cl)c1OC | 51 | 89 | 75 | 97 | 
21 | CNC(=O)c1cccc(Sc2ccc(NC(=O)NC(=O)c3cc(OC)cc(OC)c3Cl)cc2)c1 | 52 | 77 | 31 | 54 | 
